Measurements from ChEMBL document CHEMBL1938381, “Design, synthesis, and structure-activity relationship studies of conformationally restricted mutilin 14-carbamates” (2012).
In brackets after ≈: the same amount, converted by molar mass.

Tests used:
Assay type in all cases: functional
[1] = tested on: Staphylococcus epidermidis; assay: Ratio of Linezolid MIC to compound MIC for methicillin-susceptible Staphylococcus epidermidis
Streptococcus pneumoniae [2] = assay: Antibacterial activity against Streptococcus pneumoniae by agar microdilution method
Procedure, shortened: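 MIC read by agar microdilution following NCCLS standard M7-A6 (2003), against a panel of 3 Streptococcus pneumoniae clinical isolates. Values in µg/mL, given as a range where the isolates differed.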

[3] = tested on: Staphylococcus epidermidis; assay: Antibacterial activity against methicillin-susceptible Staphylococcus epidermidis by agar microdilution method
Procedure, shortened: (§1)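 MIC by agar microdilution following NCCLS standard M7-A6 (2003), tested against clinical isolates: MRSA n = 6, MRSE n = 5, MSSA n = 5, MSSE n = 5; values given as a single MIC or a range across isolates.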

Staphylococcus aureus [4] = assay: Antibacterial activity against methicillin-resistant Staphylococcus aureus by agar microdilution method; procedure, shortened: as §1
Streptococcus pneumoniae [5] = assay: Ratio of Linezolid MIC to compound MIC for Streptococcus pneumoniae
[6] = tested on: Staphylococcus epidermidis; assay: Antibacterial activity against methicillin-resistant Staphylococcus epidermidis by agar microdilution method; procedure, shortened: as §1
Staphylococcus aureus [7] = assay: Antibacterial activity against methicillin-susceptible Staphylococcus aureus by agar microdilution method; procedure, shortened: as §1
Staphylococcus aureus [8] = assay: Ratio of Linezolid MIC to compound MIC for methicillin-susceptible Staphylococcus aureus

Structure (SMILES) | Ratio [1] | MIC (Streptococcus pneumoniae [2]) [µg/mL] | MIC [3] [µg/mL] | MIC (Staphylococcus aureus [4]) [µg/mL] | Ratio (Streptococcus pneumoniae [5]) | MIC [6] [µg/mL] | MIC (Staphylococcus aureus [7]) [µg/mL] | Ratio (Staphylococcus aureus [8])
C=C[C@]1(C)C[C@@H](OC(=O)N2Cc3ccccc3C2=O)[C@]2(C)[C@H](C)CC[C@]3(CCC(=O)[C@H]32)[C@@H](C)[C@@H]1O | 4 | 0.125 (≈ 0.261 µM) | 0.125 (≈ 0.261 µM) | 0.125 (≈ 0.261 µM) | 4 | 0.125 (≈ 0.261 µM) | 0.125 (≈ 0.261 µM) | 4
C=C[C@]1(C)C[C@@H](OC(=O)N2Cc3c(OC)cccc3C2=O)[C@]2(C)[C@H](C)CC[C@]3(CCC(=O)[C@H]32)[C@@H](C)[C@@H]1O |  | 4 (≈ 7.85 µM) | 2 (≈ 3.92 µM) | 2 (≈ 3.92 µM) |  | 2 (≈ 3.92 µM) | 2 (≈ 3.92 µM) | 
C=C[C@]1(C)C[C@@H](OC(=O)N2Cc3c(cccc3[N+](=O)[O-])C2=O)[C@]2(C)[C@H](C)CC[C@]3(CCC(=O)[C@H]32)[C@@H](C)[C@@H]1O |  | 0.5 (≈ 0.953 µM) | 0.5 (≈ 0.953 µM) | 0.5 (≈ 0.953 µM) |  | 0.5 (≈ 0.953 µM) | 0.5 (≈ 0.953 µM) | 
C=C[C@]1(C)C[C@@H](OC(=O)N2Cc3ccc([N+](=O)[O-])cc3C2=O)[C@]2(C)[C@H](C)CC[C@]3(CCC(=O)[C@H]32)[C@@H](C)[C@@H]1O |  | 0.5 (≈ 0.953 µM) | 0.5 (≈ 0.953 µM) | 0.5 (≈ 0.953 µM) |  | 0.5 (≈ 0.953 µM) | 0.5 (≈ 0.953 µM) | 
C=C[C@]1(C)C[C@@H](OC(=O)N2Cc3cc(N4CCOCC4)ccc3C2=O)[C@]2(C)[C@H](C)CC[C@]3(CCC(=O)[C@H]32)[C@@H](C)[C@@H]1O |  | 0.5 (≈ 0.885 µM) | 0.5 (≈ 0.885 µM) | 0.5 (≈ 0.885 µM) |  | 0.5 (≈ 0.885 µM) | 0.5 (≈ 0.885 µM) | 
C=C[C@]1(C)C[C@@H](OC(=O)N2Cc3cc(N4CCCCC4)ccc3C2=O)[C@]2(C)[C@H](C)CC[C@]3(CCC(=O)[C@H]32)[C@@H](C)[C@@H]1O |  | 4 (≈ 7.11 µM) | 2 (≈ 3.55 µM) | 2 (≈ 3.55 µM) |  | 2 (≈ 3.55 µM) | 2 (≈ 3.55 µM) | 
C=C[C@]1(C)C[C@@H](OC(=O)N2Cc3cc(NCc4ccccc4)ccc3C2=O)[C@]2(C)[C@H](C)CC[C@]3(CCC(=O)[C@H]32)[C@@H](C)[C@@H]1O |  | 2 (≈ 3.42 µM) | 2 (≈ 3.42 µM) | 2 (≈ 3.42 µM) |  | 2 (≈ 3.42 µM) | 2 (≈ 3.42 µM) | 
C=C[C@]1(C)C[C@@H](OC(=O)N2Cc3cc(NC(=O)C(F)(F)F)ccc3C2=O)[C@]2(C)[C@H](C)CC[C@]3(CCC(=O)[C@H]32)[C@@H](C)[C@@H]1O |  | 4 (≈ 6.77 µM) | 2 (≈ 3.39 µM) | 2 (≈ 3.39 µM) |  | 2 (≈ 3.39 µM) | 2 (≈ 3.39 µM) | 
C=C[C@]1(C)C[C@@H](OC(=O)N2Cc3c(N)cccc3C2=O)[C@]2(C)[C@H](C)CC[C@]3(CCC(=O)[C@H]32)[C@@H](C)[C@@H]1O |  | 0.0625 (≈ 0.126 µM) | 0.0625 (≈ 0.126 µM) | 0.0625 (≈ 0.126 µM) |  | 0.0625 (≈ 0.126 µM) | 0.0625 (≈ 0.126 µM) | 
C=C[C@]1(C)C[C@@H](OC(=O)N2Cc3ccc(N)cc3C2=O)[C@]2(C)[C@H](C)CC[C@]3(CCC(=O)[C@H]32)[C@@H](C)[C@@H]1O |  | 0.0625 (≈ 0.126 µM) | 0.0625 (≈ 0.126 µM) | 0.0625 (≈ 0.126 µM) |  | 0.0625 (≈ 0.126 µM) | 0.0625 (≈ 0.126 µM) | 
C=C[C@]1(C)C[C@@H](OC(=O)N2Cc3ccc(NC(=O)CN4CCOCC4)cc3C2=O)[C@]2(C)[C@H](C)CC[C@]3(CCC(=O)[C@H]32)[C@@H](C)[C@@H]1O |  | 1 (≈ 1.61 µM) | 0.5 (≈ 0.804 µM) | 0.5 (≈ 0.804 µM) |  | 1 (≈ 1.61 µM) | 0.5 (≈ 0.804 µM) | 
C=C[C@]1(C)C[C@@H](OC(=O)N2Cc3ccc(NC(=O)CN4CCN(C)CC4)cc3C2=O)[C@]2(C)[C@H](C)CC[C@]3(CCC(=O)[C@H]32)[C@@H](C)[C@@H]1O |  | 0.5 (≈ 0.788 µM) | 0.5 (≈ 0.788 µM) | 0.5 (≈ 0.788 µM) |  | 0.5 (≈ 0.788 µM) | 0.5 (≈ 0.788 µM) | 
C=C[C@]1(C)C[C@@H](OC(=O)N2Cc3ccc(NC(=O)CN4CCN(CCO)CC4)cc3C2=O)[C@]2(C)[C@H](C)CC[C@]3(CCC(=O)[C@H]32)[C@@H](C)[C@@H]1O |  | 0.5 (≈ 0.752 µM) | 0.25 (≈ 0.376 µM) | 0.5 (≈ 0.752 µM) |  | 0.25 (≈ 0.376 µM) | 0.5 (≈ 0.752 µM) | 
C=C[C@]1(C)C[C@@H](OC(=O)N2Cc3ccc(NC(=O)CCN4CCOCC4)cc3C2=O)[C@]2(C)[C@H](C)CC[C@]3(CCC(=O)[C@H]32)[C@@H](C)[C@@H]1O |  | 0.5 (≈ 0.786 µM) | 0.25 (≈ 0.393 µM) | 0.5 (≈ 0.786 µM) |  | 0.25 (≈ 0.393 µM) | 0.5 (≈ 0.786 µM) | 
C=C[C@]1(C)C[C@@H](OC(=O)N2Cc3ccc(NC(=O)CCN4CCN(C)CC4)cc3C2=O)[C@]2(C)[C@H](C)CC[C@]3(CCC(=O)[C@H]32)[C@@H](C)[C@@H]1O |  | 0.5 (≈ 0.771 µM) | 0.5 (≈ 0.771 µM) | 0.5 (≈ 0.771 µM) |  | 0.5 (≈ 0.771 µM) | 0.5 (≈ 0.771 µM) | 
C=C[C@]1(C)C[C@@H](OC(=O)N2Cc3ccc(NC(=O)CCN4CCN(CCO)CC4)cc3C2=O)[C@]2(C)[C@H](C)CC[C@]3(CCC(=O)[C@H]32)[C@@H](C)[C@@H]1O |  | 4 (≈ 5.89 µM) | 2 (≈ 2.95 µM) | 2 (≈ 2.95 µM) |  | 2 (≈ 2.95 µM) | 2 (≈ 2.95 µM) | 
